Test results reported in ChEMBL document CHEMBL5696442, “Discovery of type II inhibitors of TGFβ-activated kinase 1 (TAK1) and mitogen-activated protein kinase kinase kinase kinase 2 (MAP4K2)” (J Med Chem, 2015).

Tests used:
[1] = target: Tyrosine-protein kinase ABL2 (Homo sapiens, UniProt P42684); assay: Inhibition of ARG ACT labeling site in human Huh-7 cell lysate at 1 uM by KiNativ Profiling analysis relative to control; type: subcellular
[2] = target: Mitogen-activated protein kinase kinase kinase kinase 4 (Homo sapiens, UniProt O95819); assay: Inhibition of ZC1/HGK Lys1 labeling site in human A-375 cells at 5 uM by KiNativ Profiling analysis relative to control; type: cell-based
[3] = target: Proto-oncogene tyrosine-protein kinase Src (Homo sapiens, UniProt P12931); assay: Inhibition of SRC Lys1 labeling site in human A-375 cells at 5 uM by KiNativ Profiling analysis relative to control; type: cell-based
[4] = target: Serine/threonine-protein kinase Chk2 (Homo sapiens) (UniProt O96017); assay: Inhibition of CHK2 Lys1 labeling site in human A-375 cells at 5 uM by KiNativ Profiling analysis relative to control; type: cell-based
Summary of the method: (§1)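 Live A375 melanoma cells were treated with compound at 5 or 0.5 μM. The cells were then lysed, and the lysates were labeled with a lysine-reactive ATP or ADP-biotin acyl probe (KiNativ). Inhibition is the compound's protection of each kinase labeling-site peptide from probe labeling, relative to untreated control.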

[5] = target: T1, Dual specificity mitogen-activated protein kinase kinase 3 (Homo sapiens) (UniProt P46734); assay: Inhibition of MAP2K3 Lys2 labeling site in human A-375 cells at 5 uM by KiNativ Profiling analysis relative to control; type: cell-based
T1 sequence (whole entry): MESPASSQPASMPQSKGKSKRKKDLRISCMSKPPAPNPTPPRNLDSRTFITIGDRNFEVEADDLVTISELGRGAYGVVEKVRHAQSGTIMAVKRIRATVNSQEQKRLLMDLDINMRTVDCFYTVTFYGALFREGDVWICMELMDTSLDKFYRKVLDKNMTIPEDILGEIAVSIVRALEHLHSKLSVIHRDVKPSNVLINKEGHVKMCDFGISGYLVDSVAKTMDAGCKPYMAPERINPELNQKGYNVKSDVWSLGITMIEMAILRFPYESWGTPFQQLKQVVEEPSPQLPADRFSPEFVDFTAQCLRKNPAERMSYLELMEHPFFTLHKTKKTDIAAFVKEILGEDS

[6] = target: Ribosomal protein S6 kinase alpha-2 (Homo sapiens) (UniProt Q15349); assay: Inhibition of RSK3 Protein Kinase Domain in human A-375 cells at 5 uM by KiNativ Profiling analysis relative to control; type: cell-based
Summary of the method: (§2)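 Live A375 melanoma cells treated with compound at 5 or 0.5 μM, then lysed. Lysate kinases were labeled with a lysine-reactive ATP or ADP-biotin probe. Inhibition was read as protection of labeling sites from the probe.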

[7] = target: Serine/threonine-protein kinase WNK2 (Homo sapiens) (UniProt Q9Y3S1); assay: Inhibition of Wnk2 ATP Loop labeling site in human A-375 cells at 5 uM by KiNativ Profiling analysis relative to control; type: cell-based
[8] = target: RAC-alpha serine/threonine-protein kinase (Homo sapiens) (UniProt P31749); assay: Inhibition of AKT1 ATP Loop labeling site in human A-375 cells at 0.5 uM by KiNativ Profiling analysis relative to control; type: cell-based
Summary of the method: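 Live A375 melanoma cells were treated with compound at 5 or 0.5 μM, then lysed. The lysates were labeled with a lysine-reactive ATP or ADP-biotin probe. Kinase protection from probe labeling was measured by KiNativ.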

[9] = target: Calcium/calmodulin-dependent protein kinase type II subunit gamma (Homo sapiens) (UniProt Q13555); assay: Inhibition of CaMK2g Lys1 labeling site harbouring TSTQEYAAKIINTK in human A-375 cells at 0.5 uM by KiNativ Profiling analysis relative to control; type: cell-based; summary of the method: as §1
[10] = Inhibition of KHS1 Lys2 labeling site in human A-375 cells at 0.5 uM by KiNativ Profiling analysis relative to control; settings: condition cancer
[11] = target: Phosphatidylinositol 3-kinase catalytic subunit type 3 (Homo sapiens) (UniProt Q8NEB9); assay: Inhibition of PIK3C3 ATP labeling site in human A-375 cells at 0.5 uM by KiNativ Profiling analysis relative to control; type: cell-based
[12] = target: T2, EKC/KEOPS complex subunit TP53RK (Homo sapiens) (UniProt Q96S44); assay: Inhibition of PRPK ATP Loop labeling site in human A-375 cells at 0.5 uM by KiNativ Profiling analysis relative to control; type: cell-based
T2 sequence (whole entry): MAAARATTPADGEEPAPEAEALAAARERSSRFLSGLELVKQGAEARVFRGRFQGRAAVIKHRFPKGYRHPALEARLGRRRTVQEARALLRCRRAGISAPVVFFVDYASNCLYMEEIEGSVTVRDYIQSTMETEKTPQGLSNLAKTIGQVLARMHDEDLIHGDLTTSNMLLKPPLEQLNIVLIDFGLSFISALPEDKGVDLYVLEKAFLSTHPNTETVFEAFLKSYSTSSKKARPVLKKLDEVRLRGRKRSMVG

[13] = target: Ribosomal protein S6 kinase alpha-3 (Homo sapiens) (UniProt P51812); assay: Inhibition of RSK2 domain2 Lys2 labeling site in human A-375 cells at 0.5 uM by KiNativ Profiling analysis relative to control; type: cell-based; summary of the method: as §2
[14] = target: Serine/threonine-protein kinase WNK1 (Homo sapiens) (UniProt Q9H4A3); assay: Inhibition of Wnk1 ACT labeling site in human A-375 cells at 0.5 uM by KiNativ Profiling analysis relative to control; type: cell-based
[15] = target: Serine/threonine-protein kinase WNK4 (Homo sapiens) (UniProt Q96J92); assay: Inhibition of Wnk4 ACT labeling site in human A-375 cells at 0.5 uM by KiNativ Profiling analysis relative to control; type: cell-based
[16] = target: Tyrosine-protein kinase receptor UFO (Homo sapiens) (UniProt P30530); assay: Inhibition of AXL ACT labeling site in human A-375 cells at 0.05 uM by KiNativ Profiling analysis relative to control; type: cell-based
[17] = target: Serine/threonine-protein kinase MARK2 (Homo sapiens) (UniProt Q7KZI7); assay: Inhibition of MARK2 Lys1 labeling site in human A-375 cells at 0.05 uM by KiNativ Profiling analysis relative to control; type: cell-based
[18] = target: Ribosomal protein S6 kinase alpha-1 (Homo sapiens) (UniProt Q15418); assay: Inhibition of RSK1 domain1 Lys1 labeling site in human A-375 cells at 0.05 uM by KiNativ Profiling analysis relative to control; type: cell-based
[19] = target: Ribosomal protein S6 kinase alpha-2 (Homo sapiens) (UniProt Q15349); assay: Inhibition of RSK3 Protein Kinase Domain in human A-375 cells at 0.05 uM by KiNativ Profiling analysis relative to control; type: cell-based
[20] = target: Serine/threonine-protein kinase WNK2 (Homo sapiens) (UniProt Q9Y3S1); assay: Inhibition of Wnk2 ACT labeling site in human A-375 cells at 0.05 uM by KiNativ Profiling analysis relative to control; type: cell-based

Chain of Ribosomal protein S6 kinase alpha-2 (Homo sapiens) (Q15349 whole entry, the tested form may be a part): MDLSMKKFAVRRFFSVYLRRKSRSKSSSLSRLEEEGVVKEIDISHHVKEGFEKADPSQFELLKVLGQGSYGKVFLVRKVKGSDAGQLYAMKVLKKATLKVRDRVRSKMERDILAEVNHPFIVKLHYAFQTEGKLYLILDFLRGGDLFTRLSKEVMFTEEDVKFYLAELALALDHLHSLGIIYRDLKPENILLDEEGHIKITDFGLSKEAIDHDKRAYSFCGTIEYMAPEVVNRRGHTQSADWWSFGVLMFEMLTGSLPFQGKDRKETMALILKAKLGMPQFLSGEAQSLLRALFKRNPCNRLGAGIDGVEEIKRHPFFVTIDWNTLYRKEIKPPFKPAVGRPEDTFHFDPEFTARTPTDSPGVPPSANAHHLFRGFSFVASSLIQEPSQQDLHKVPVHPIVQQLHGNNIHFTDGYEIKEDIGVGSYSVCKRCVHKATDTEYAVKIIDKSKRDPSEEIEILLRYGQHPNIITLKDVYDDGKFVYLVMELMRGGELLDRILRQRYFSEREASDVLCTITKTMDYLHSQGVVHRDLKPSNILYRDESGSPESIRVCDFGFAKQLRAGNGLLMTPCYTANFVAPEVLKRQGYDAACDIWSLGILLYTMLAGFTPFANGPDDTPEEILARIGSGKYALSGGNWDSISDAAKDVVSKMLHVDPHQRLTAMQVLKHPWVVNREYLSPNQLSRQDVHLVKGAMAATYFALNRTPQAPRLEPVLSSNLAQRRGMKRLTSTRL
Chain of Serine/threonine-protein kinase WNK2 (Homo sapiens) (Q9Y3S1 whole entry): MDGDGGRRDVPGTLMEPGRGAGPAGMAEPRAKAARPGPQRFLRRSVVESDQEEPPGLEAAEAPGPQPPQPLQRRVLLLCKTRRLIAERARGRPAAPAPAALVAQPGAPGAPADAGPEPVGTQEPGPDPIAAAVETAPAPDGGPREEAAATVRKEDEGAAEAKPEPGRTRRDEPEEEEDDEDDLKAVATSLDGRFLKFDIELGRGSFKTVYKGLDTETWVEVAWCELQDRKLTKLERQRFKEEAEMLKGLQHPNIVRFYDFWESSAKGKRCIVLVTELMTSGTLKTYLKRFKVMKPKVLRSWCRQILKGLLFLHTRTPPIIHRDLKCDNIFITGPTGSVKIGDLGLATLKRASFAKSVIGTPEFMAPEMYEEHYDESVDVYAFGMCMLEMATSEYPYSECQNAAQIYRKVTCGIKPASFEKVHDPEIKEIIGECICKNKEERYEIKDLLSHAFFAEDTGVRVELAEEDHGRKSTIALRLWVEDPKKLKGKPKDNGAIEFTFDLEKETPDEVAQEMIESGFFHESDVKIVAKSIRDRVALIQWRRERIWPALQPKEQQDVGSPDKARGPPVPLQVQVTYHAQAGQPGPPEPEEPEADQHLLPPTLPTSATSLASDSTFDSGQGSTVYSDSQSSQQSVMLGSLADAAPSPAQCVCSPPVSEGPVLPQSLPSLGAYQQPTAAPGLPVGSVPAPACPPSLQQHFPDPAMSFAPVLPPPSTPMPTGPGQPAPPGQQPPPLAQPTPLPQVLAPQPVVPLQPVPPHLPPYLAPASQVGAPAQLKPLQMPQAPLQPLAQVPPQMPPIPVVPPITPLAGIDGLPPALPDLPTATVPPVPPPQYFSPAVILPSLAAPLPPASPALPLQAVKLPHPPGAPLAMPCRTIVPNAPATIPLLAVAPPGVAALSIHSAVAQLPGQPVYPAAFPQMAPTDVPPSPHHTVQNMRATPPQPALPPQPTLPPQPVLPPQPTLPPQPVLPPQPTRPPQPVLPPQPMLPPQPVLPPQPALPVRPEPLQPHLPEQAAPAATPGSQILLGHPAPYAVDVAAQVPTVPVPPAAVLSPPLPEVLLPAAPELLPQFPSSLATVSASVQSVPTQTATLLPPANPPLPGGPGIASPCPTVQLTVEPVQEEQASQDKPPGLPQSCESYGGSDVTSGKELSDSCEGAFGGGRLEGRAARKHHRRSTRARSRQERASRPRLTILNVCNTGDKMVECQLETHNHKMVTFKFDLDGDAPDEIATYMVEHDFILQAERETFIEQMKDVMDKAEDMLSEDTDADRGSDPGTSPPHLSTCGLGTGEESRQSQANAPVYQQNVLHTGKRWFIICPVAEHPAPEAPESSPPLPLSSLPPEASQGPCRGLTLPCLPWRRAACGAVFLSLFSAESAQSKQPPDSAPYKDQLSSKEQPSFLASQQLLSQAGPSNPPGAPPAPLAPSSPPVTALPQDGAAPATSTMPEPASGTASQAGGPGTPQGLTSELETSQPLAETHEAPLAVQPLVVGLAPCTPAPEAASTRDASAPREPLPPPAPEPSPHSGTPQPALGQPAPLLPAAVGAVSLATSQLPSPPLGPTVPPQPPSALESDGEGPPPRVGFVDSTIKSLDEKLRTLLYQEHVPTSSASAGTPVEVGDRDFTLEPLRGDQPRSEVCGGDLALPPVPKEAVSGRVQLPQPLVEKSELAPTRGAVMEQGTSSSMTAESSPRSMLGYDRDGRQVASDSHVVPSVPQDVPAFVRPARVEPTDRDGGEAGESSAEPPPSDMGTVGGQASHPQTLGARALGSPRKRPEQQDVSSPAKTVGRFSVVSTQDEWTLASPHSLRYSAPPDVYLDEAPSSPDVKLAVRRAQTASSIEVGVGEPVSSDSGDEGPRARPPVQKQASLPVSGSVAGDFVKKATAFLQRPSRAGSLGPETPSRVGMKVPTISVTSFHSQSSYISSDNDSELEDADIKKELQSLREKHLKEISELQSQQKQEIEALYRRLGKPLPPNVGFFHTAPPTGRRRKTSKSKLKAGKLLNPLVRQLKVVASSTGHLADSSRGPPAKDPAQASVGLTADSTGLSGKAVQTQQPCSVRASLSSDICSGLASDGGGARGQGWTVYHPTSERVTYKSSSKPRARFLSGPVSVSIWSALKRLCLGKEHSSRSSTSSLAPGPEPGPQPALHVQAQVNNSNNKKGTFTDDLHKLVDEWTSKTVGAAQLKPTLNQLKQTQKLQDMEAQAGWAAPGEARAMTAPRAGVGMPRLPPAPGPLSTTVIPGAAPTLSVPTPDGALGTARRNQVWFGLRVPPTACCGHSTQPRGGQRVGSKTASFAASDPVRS
Chain of Serine/threonine-protein kinase MARK2 (Homo sapiens) (Q7KZI7 whole entry, the tested form may be a part): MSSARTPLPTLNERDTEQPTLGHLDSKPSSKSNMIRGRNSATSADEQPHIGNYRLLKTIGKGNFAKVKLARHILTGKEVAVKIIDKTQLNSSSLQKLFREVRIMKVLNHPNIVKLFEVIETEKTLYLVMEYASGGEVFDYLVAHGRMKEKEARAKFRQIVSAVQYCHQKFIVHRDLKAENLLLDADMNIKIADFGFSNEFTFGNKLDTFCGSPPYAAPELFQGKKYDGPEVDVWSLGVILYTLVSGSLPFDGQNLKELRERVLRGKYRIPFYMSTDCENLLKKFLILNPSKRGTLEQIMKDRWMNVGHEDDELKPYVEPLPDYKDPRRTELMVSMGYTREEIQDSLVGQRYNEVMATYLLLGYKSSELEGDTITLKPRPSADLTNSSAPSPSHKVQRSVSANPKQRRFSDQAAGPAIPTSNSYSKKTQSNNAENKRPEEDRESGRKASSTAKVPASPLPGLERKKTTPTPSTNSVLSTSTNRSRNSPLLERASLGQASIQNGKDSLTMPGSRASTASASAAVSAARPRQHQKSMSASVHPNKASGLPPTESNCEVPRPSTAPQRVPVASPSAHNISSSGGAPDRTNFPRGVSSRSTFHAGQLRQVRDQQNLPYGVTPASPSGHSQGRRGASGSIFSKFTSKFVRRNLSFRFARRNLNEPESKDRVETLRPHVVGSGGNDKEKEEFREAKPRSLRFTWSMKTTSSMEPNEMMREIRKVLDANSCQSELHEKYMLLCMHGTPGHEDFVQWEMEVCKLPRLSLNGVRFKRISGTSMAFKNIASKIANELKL
Chain of Proto-oncogene tyrosine-protein kinase Src (P12931 2-536 limits assumed): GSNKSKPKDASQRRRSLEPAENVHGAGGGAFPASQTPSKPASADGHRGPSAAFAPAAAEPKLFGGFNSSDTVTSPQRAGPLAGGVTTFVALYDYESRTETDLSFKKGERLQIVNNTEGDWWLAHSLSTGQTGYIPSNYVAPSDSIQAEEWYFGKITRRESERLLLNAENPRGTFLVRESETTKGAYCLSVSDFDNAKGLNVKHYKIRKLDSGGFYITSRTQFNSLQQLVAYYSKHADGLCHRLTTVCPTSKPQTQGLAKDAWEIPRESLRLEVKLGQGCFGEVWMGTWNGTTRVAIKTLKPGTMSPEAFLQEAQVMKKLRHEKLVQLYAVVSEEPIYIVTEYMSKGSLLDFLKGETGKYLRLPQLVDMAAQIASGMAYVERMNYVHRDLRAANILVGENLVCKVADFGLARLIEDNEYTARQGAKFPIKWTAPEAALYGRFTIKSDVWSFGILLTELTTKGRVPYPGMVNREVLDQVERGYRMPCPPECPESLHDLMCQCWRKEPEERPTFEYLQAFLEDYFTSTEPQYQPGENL
Chain of Ribosomal protein S6 kinase alpha-3 (Homo sapiens) (P51812 whole entry, the tested form may be a part): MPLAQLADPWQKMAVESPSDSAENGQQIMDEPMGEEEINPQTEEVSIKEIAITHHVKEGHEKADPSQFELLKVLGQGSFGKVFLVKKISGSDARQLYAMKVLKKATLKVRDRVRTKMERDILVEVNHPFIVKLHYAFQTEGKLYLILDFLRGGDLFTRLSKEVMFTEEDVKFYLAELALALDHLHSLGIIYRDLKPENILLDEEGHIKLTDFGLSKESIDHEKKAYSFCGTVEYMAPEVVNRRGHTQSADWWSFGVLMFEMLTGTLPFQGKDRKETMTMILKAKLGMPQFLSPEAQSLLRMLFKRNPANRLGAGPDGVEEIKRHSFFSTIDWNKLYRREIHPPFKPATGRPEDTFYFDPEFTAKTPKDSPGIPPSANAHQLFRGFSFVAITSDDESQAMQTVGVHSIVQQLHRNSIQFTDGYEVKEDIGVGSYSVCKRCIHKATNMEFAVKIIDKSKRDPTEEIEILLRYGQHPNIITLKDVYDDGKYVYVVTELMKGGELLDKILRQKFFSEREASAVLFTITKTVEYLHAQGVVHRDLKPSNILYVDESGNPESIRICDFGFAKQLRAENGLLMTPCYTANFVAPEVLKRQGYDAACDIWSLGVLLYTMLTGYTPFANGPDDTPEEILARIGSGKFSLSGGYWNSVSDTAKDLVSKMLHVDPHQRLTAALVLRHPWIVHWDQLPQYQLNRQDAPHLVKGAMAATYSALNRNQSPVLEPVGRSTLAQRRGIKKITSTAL

SMILES | inhibition [1] [%] | inhibition [2] [%] | inhibition [3] [%] | inhibition [4] [%] | inhibition [5] [%] | inhibition [6] [%] | inhibition [7] [%] | inhibition [8] [%] | inhibition [9] [%] | inhibition at 0.5 µM [10] [%] | inhibition [11] [%] | inhibition [12] [%] | inhibition [13] [%] | inhibition [14] [%] | inhibition [15] [%] | inhibition [16] [%] | inhibition [17] [%] | inhibition [18] [%] | inhibition [19] [%] | inhibition [20] [%]
CNc1cc(Oc2cc(C(=O)Nc3cc(-n4cnc(C)c4)cc(C(F)(F)F)c3)ccc2C)ncn1 | 59.7 | – | – | – | – | – | – | – | – | – | – | – | – | – | – | – | – | – | – | –
CNc1cc(Oc2cc(C(=O)Nc3cc(N4CCN(C)CC4)cc(C(F)(F)F)c3)ccc2C)ncn1 | 49.4 | – | – | – | – | – | – | – | – | – | – | – | – | – | – | – | – | – | – | –
CCN1CCN(Cc2ccc(NC(=O)c3ccc(C)c(Oc4ccnc5[nH]ccc45)c3)cc2C(F)(F)F)CC1 | – | 86.4 | > 92 | 5.1 | -5.7 | 5.8 | 13.1 | -1 | 19.2 | -0.3 | 36.8 | 9.2 | -0.1 | 3.9 | 3.9 | 12.4 | 1.2 | -1.6 | -4.7 | 10.3
CCN1CCN(Cc2ccc(NC(=O)c3ccc(C)c(/C=C/c4cnc5[nH]ccc5c4OC)c3)cc2C(F)(F)F)CC1 | – | > 88 | > 92 | 11.5 | -6.9 | 20 | 13.7 | 15 | 34.3 | 36 | 51.6 | 9.6 | 6.2 | 6.9 | 6.9 | 10.1 | 3 | -0.5 | 1.4 | 10.1
